Measurements taken from ChEMBL document CHEMBL1122411 (J Med Chem, 1983).
pIC50, pKi: −log10 of the molar value. Several values for one entry are separate records, joined by “and”; a condition that tells them apart may be missing. Equal values may be shown once.

What was measured:
[1] = tested on: L1210; experiment: cytotoxicity against L1210 cells; type: functional; conditions: Mus musculus, read-out: ID50 (the source's name)
[2] = species: Mus musculus; experiment: 1Percentage increase in life span after 12-15 days; type: functional
Outline: (§1)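 Male B6D2F1J mice (20–25 g), randomized after i.p. inoculation with 10^5 L1210 ascitic leukemia cells on day 0. Drug in water, pH 7.5–8.0, given i.p. on a q2d×5, qd×9 (from day 1) or b.i.d.×10 schedule; 5 mice per group. %ILS = [(T/C) − 1]100 from median survival days of treated versus control mice. Range is survival days.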

[3] = species: Mus musculus; experiment: Percentage increase in life span after 14-18d ays; type: functional; outline: as §1
[4] = species: Mus musculus; experiment: Percentage increase in life span after 17-22 days; type: functional; outline: as §1
[5] = species: Mus musculus; experiment: Percentage increase in life span after 11-22 days; type: functional; outline: as §1
[6] = species: Mus musculus; experiment: Percentage increase in life span after 12-19 days; type: functional; outline: as §1
[7] = tested on: Mus musculus; experiment: Weight change on day 7 in L1210 Lymphoid Leukemia in mice at a dose of 15 mg/kg/day (qd x5); type: functional; conditions: in the assay text read “q2dx5” for “qdx5”
Outline: (§2)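 Male B6D2F₁J mice (20–25 g) bearing ip L1210 ascites (10⁵ cells, day 0) were used, 5 per group. Drug was given ip in water at pH 7.5–8.0 from day 1 on q2d×5, qd×9 or b.i.d.×10 schedules. Animals were weighed after 7 days and percent weight change recorded.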

[8] = tested on: Mus musculus; experiment: Weight change on day 7 in L1210 Lymphoid Leukemia in mice at a dose of 2 mg/kg/day (qdx9); type: functional; outline: as §2
[9] = tested on: Mus musculus; experiment: Toxicity in mice after 11-22 days at a dose of 6 mg/kg/day; value is 21/9; type: functional
[10] = tested on: Mus musculus; experiment: Toxicity in mice after 12-15 days at a dose of 0.25 mg/kg/day; value is 13/8; type: functional
[11] = tested on: Mus musculus; experiment: Toxicity in mice after 12-19 days at a dose of 4 mg/kg/day; value is 17/9; type: functional
[12] = tested on: Mus musculus; experiment: Toxicity in mice after 14-18 days at a dose of 10 mg/kg/day; value is 17/9; type: functional
[13] = tested on: Mus musculus; experiment: Toxicity in mice after 15-17 days at a dose of 0.5 mg/kg/day; value is 16/8; type: functional
[14] = tested on: Mus musculus; experiment: Toxicity in mice after 15-17 days at a dose of 0.75 mg/kg/day; value is 17/8; type: functional
[15] = species: Mus musculus; experiment: Toxicity in mice after 17-22 days at a dose of; value is 20/9; type: functional
[16] = tested on: Mus musculus; experiment: Weight change on day 7 in L1210 Lymphoid Leukemia in mice at a dose of 4 mg/kg/day (qdX9); type: functional; outline: as §2
[17] = tested on: Mus musculus; experiment: Weight change on day 7 in L1210 Lymphoid Leukemia in mice at a dose of 6 mg/kg/day (qdX9); type: functional
Outline: (§3)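 Male B6D2F1J mice (20–25 g) were inoculated i.p. with 10⁵ L1210 ascites cells on day 0 and randomized into groups of 5. Drug in water at pH 7.5–8.0 was given i.p. daily for 9 days (qd×9) from day 1. Animals were weighed after 7 days, and the % body-weight change was recorded under a standard NCI protocol.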

[18] = tested on: Mus musculus; experiment: Weight change on day 7 in L1210 Lymphoid Leukemia in mice at a dose of 0.25 mg/kg/day (b.i.d. x10); type: functional; outline: as §2
[19] = tested on: Mus musculus; experiment: Weight change on day 7 in L1210 Lymphoid Leukemia in mice at a dose of 0.5 mg/kg/day (b.i.d. x10); type: functional; outline: as §2
[20] = tested on: Mus musculus; experiment: Weight change on day 7 in L1210 Lymphoid Leukemia in mice at a dose of 10 mg/kg/day (qd x5); type: functional
[21] = tested on: Mus musculus; experiment: Weight change on day 7 in L1210 Lymphoid Leukemia in mice at a dose of 0.75 mg/kg/day (b.i.d. x10); type: functional; outline: as §2
[22] = tested on: Mus musculus; experiment: Toxicity in mice after 14-18 days at a dose of 2 mg/kg/day; value is 16/9; type: functional
[23] = Tested for substrate activity of compound for Carboxypeptidase G1; set-up: species or system Mus musculus
Outline: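 Cleavage by carboxypeptidase G₁ was followed as the A320 change on release of the pteroate. Conditions were 37 °C in 0.05 M potassium phosphate, pH 6.7, with 100 μM ZnSO₄. Enzyme was diluted in 1% BSA to give ΔA320 of 0.02–0.2/min. Km and Vmax came from Lineweaver-Burk plots. Ki came from competitive runs varying analogue against fixed MTX, or vice versa.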

[24] = molecular target: T1, Dihydrofolate reductase (Mus musculus) (UniProt P00375); experiment: Binding affinity to Dihydrofolate reductase of L1210 cell line using [H]MTX as radioligand; type: cell-based
T1 sequence (whole entry): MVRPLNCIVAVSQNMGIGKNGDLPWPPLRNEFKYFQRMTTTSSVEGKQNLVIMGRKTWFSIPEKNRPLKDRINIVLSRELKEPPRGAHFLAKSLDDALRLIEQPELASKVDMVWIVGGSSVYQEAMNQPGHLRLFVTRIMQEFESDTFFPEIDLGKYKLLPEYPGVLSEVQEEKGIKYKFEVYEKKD
Outline: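 Competitive [³H]MTX binding to dihydrofolate reductase from L1210 leukemia. Ascites cells from tumor-bearing mice were washed and lysed before use. The assay ran at 37 °C in 0.1 M potassium phosphate, pH 6.8. ID₅₀ was read as inhibition of radioligand binding, with MTX included in each experiment.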

[25] = molecular target: T1, Dihydrofolate reductase (Mus musculus); experiment: Binding affinity to Dihydrofolate reductase of L1210/R71 using spectrophotometric assay
Outline: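 The enzyme was isolated from MTX-resistant L1210/R71 cultured cells and purified on MTX-agarose. The assay measured ΔA340 at 22 °C in 0.1 M Tris, pH 7.0, with 62 nM enzyme. Enzyme was preincubated 2 min with inhibitor and NADPH, and dihydrofolate was then added to start the reaction. ID₅₀ determined.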

[26] = tested on: L1210; experiment: Cytotoxicity against L1210 cells; type: functional; conditions: Mus musculus, read-out: ID50 (the source's name)
[27] = species: Mus musculus; experiment: Percentage increase in life span after 14-22 days; type: functional; outline: as §1
[28] = species: Mus musculus; experiment: Percentage increase in life span after 10-22 days; type: functional; outline: as §1
[29] = species: Mus musculus; experiment: Percentage increase in life span after 10-23 days; type: functional; outline: as §1
[30] = species: Mus musculus; experiment: Percentage increase in life span after 10-24 days; type: functional; outline: as §1
[31] = species: Mus musculus; experiment: Percentage increase in life span after 11-16 days; type: functional; outline: as §1
[32] = species: Mus musculus; experiment: Percentage increase in life span after 12-20 days; type: functional; outline: as §1
[33] = species: Mus musculus; experiment: Percentage increase in life span after 13-18 days; type: functional; outline: as §1
[34] = tested on: Mus musculus; experiment: Weight change on day 7 in L1210 Lymphoid Leukemia in mice at a dose of 2 mg/kg/day (1dx9); type: functional; outline: as §2
[35] = tested on: Mus musculus; experiment: Weight change on day 7 in L1210 Lymphoid Leukemia in mice at a dose of 20 mg/kg/day (qdx5); type: functional; conditions: in the assay text read “q2dx5” for “qdx5”; outline: as §2
[36] = tested on: Mus musculus; experiment: Weight change on day 7 in L1210 Lymphoid Leukemia in mice at a dose of 20 mg/kg/day (qdx9); type: functional; outline: as §2
[37] = tested on: Mus musculus; experiment: Toxicity in mice after 12-20 days at a dose of 4 mg/kg/day; value is 13/8.5; type: functional
[38] = tested on: Mus musculus; experiment: Weight change on day 7 in L1210 Lymphoid Leukemia in mice at a dose of 4 mg/kg/day (1dx9); type: functional; outline: as §2
[39] = tested on: Mus musculus; experiment: Toxicity in mice after 13-18 days at a dose of 20 mg/kg/day; value is 13/9; type: functional
[40] = tested on: Mus musculus; experiment: Toxicity in mice after 14-22 days at a dose of 8 mg/kg/day; value is 14/8.5; type: functional
[41] = tested on: Mus musculus; experiment: Weight change on day 7 in L1210 Lymphoid Leukemia in mice at a dose of 40 mg/kg/day (qdx9); type: functional; outline: as §3
[42] = tested on: Mus musculus; experiment: Toxicity in mice after 10-22 days at a dose of 40 mg/kg/day; value is 15/9; type: functional
[43] = tested on: Mus musculus; experiment: Toxicity in mice after 10-23 days at a dose of 40 mg/kg/day; value is 21/9; type: functional
[44] = tested on: Mus musculus; experiment: Toxicity in mice after 10-24 days at a dose of 20 mg/kg/day; value is 18/9; type: functional
[45] = tested on: Mus musculus; experiment: Weight change on day 7 in L1210 Lymphoid Leukemia in mice at a dose of 8 mg/kg/day (1dx9); type: functional; outline: as §3
[46] = tested on: Mus musculus; experiment: Toxicity in mice after 11-16 days at a dose of 2 mg/kg/day; value is 12/8.5; type: functional
[47] = molecular target: Dihydrofolate reductase (Lactobacillus casei) (UniProt P00381); conditions: Lacticaseibacillus casei
[48] = molecular target: Dihydrofolate reductase (Lactobacillus casei) (UniProt P00381); conditions: Lacticaseibacillus casei; remark: listed apart in the source
[49] = molecular target: T1, Dihydrofolate reductase (Mus musculus)
[50] = tested on: Carboxypeptidase G1 (Pseudomonas); experiment: Tested for substrate activity of compound for Carboxypeptidase G1

Dihydrofolate reductase (Lactobacillus casei), sequence (P00381 whole entry): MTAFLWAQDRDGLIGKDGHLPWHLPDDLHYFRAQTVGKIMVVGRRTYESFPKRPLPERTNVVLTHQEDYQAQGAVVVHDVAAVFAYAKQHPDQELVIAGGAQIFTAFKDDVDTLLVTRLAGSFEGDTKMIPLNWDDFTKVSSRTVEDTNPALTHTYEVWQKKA

Structure (SMILES): CN(Cc1cnc2nc(N)nc(N)c2n1)c1ccc(C(=O)N[C@@H](CCC(=O)O)C(=O)O)cc1 [METHOTREXATE]
- pIC50 [1]: 7.70
- ILS [2]: 63%
- ILS [3]: 89% and 78%
- ILS [4]: 122%
- ILS [5]: 133%
- ILS [6]: 89%
- Weight change [7]: 8%
- Weight change [8]: 6%
- T/C [9]: 21
- T/C [10]: 13
- T/C [11]: 17
- T/C [12]: 17
- T/C [13]: 16
- T/C [14]: 17
- T/C [15]: 20
- Weight change [16]: -2%
- Weight change [17]: -2%
- Weight change [18]: 1%
- Weight change [19]: 1%
- Weight change [20]: 11%
- Weight change [21]: 3%
- T/C [22]: 16

Structure (SMILES): CN(Cc1cnc2nc(N)nc(N)c2n1)c1ccc(C(=O)NC(CCCCC(=O)O)C(=O)O)cc1 (stereo unspecified)
- pKi [23]: 4.66
- ID50 [24]: 2.8 nM
- ID50 [25]: 39 nM
- pIC50 [26]: 8.00
- ILS [27]: 65%
- ILS [28]: 67%
- ILS [29]: 133%
- ILS [30]: 100%
- ILS [31]: 41%
- ILS [32]: 52%
- ILS [33]: 44%
- Weight change [34]: 10%
- Weight change [35]: 6%
- Weight change [36]: -2%
- T/C [37]: 13
- Weight change [38]: 4%
- T/C [39]: 13
- T/C [40]: 14
- Weight change [41]: -4%
- T/C [42]: 15
- T/C [43]: 21
- T/C [44]: 18
- Weight change [45]: 4%
- T/C [46]: 12
- ID50 [47]: 18 nM
- ID50 [48]: 6.3 nM
- ID50 [49]: 6.9 nM
- Km [50]: 481 µM
- Vmax [50]: 0.44 min⁻¹
